Source: PubChem BioAssay (The Scripps Research Institute Molecular Screening Center)
Rin1 Abl inh – blocks binding of human Rin1 to Abl. AID 588664. TR-FRET Rin1/Abl binding, biochemical. 360,000 compounds, 0.4% hits. inhibition, % at 7.35 µM. P00519+Q13671; in the data active = inhibition above about 5%, passing the limit was not always enough
GalR3 antag – antagonists of human GalR3 | inhibition, % at 3 µM | HEK293 GalR3-CNG cAMP membrane potential fluorescence; galR3 body fused to GalR1 C-terminus | AID 651719 | 360,000 compounds, 0.44% hits;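 active = inhibition above the screen-wide average plus 3 SD, cut at about 13% in these data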;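 also: forskolin and galanin both at EC90 stimulate the cells; cAMP rise reported by CNG channel membrane potential dye signal; 0% = forskolin plus galanin with DMSO and 100% = forskolin alone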
ARFGAP1 inhibitor – rat ARFGAP1 inhibition. 360,000 compounds, 0.26% hits. Arfgap1-stimulated ARF1 GTP hydrolysis, GDP FP detection. Q62848. AID 651572. inhibition, % at 16.5 µM;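 active = inhibition above a per-plate limit, mean inhibition of low control wells plus 3 SD, cut at about 25% in these data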;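 also: 0% = DMSO wells with enzyme and 100% = wells lacking Arfgap1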
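System: truncated rat Arfgap1 GAP domain / Benchmarks: high control wells lacking Arfgap1, low control full reaction with DMSO / Times: compound-enzyme preincubation 20 min, reaction 120 min, detection 60 min, 25 °C / Repeats: one replicate per compound / Also added: human ARF1(Δ1-17)-GTP substrate / Measured by: Tracer-displacement fluorescence polarization with EDTA stop, 620/688 nm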
ASAP1 GAP inh – blocks human ASAP1-stimulated Arf1 GTP hydrolysis; Q9ULH1; GDP FP detection; inhibition, % at 16.5 µM; 360,000 compounds, 0.19% hits; AID 624377; in the data active = inhibition above about 25%;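 also: 0% = vehicle with enzyme and substrate and 100% = no enzyme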
* marks the source's active call; other numbers are inactive results; / = no result shown. Only some compounds are listed: those with a hit (about 1.2% of all), similar ones and a draw of the others.

SMILES	Rin1 Abl inh	GalR3 antag	ARFGAP1 inhibitor	ASAP1 GAP inh
COc1cc(OC)c(OC)cc1CN1CCN(S(=O)(=O)c2ccc(NC(C)=O)cc2)CC1	-1	-2	-10	2
COC(=O)c1cc2ccc(OC)c(OC)c2c(=O)s1	-3	-1	-3	9
Oc1c(Cl)cc(CN2CCCCC2)c2cccnc12	12*	/	/	/
O=c1[nH][nH]c2c(N=Cc3ccccc3O)ccc(F)c12	17*	/	/	/
CCOC(=O)/C=C(\C)Sc1cc(O)c2ccccc2c1O	6	-8	21	29*
Cc1occc1-c1n[nH]c(=S)n1C	-1	13*	-2	-9
O=C1C(C2=C(O)c3ccccc3C2=O)=Nc2ccccc21	-1	-4	16	39*
O=C1c2[nH]nc(-c3ccccc3)c2C(c2cccc(C(F)(F)F)c2)N1c1ccccc1 (stereo not given)	/	-8	-5	-3
Nc1[nH]c(C(=O)c2ccccc2)c(-c2ccccc2)c1C(=O)NCCc1c[nH]c2ccccc12	/	-7	5	9
CCOC(=O)N1CCN(C(=O)C[C@@H]2C[C@@]3(C(=O)OC)CC(C)(C)CC=C3N(Cc3ccccc3)C2=O)CC1	/	-8	2	-1
Cc1ccc(C(=O)C[n+]2cc(-c3ccc(C)cc3)n3c2CCCCC3)cc1	3	20*	-19	4
Cc1ccc(-c2nc(Nc3ccc(O)cc3)c3ccccc3n2)cc1	1	-10	4	6
Oc1cc2c(cc1O)[C@H]1c3ccc(O)c(O)c3OC[C@@]1(O)C2	31*	-6	-10	3
COc1cc(OC)cc(-c2sc3ccc(OC)cc3c2C#CCO)c1	-1	0	20	12
C=CCN1CC(COCCCC)Oc2ccc(Cl)cc2S1(=O)=O (stereo not given)	/	-9	8	6
COc1ccc(C(=O)/C=C/c2cc(OC)c(O)c(OC)c2)c(F)c1	0	2	-3	-3
N#C/C(=C\Nc1ccc2cn[nH]c2c1)c1nc(-c2ccc(Cl)cc2)cs1	0	-4	15	29*
CCCCCOc1ccc(Br)cc1CSC(=N)N	-2	19*	2	-9
O=C(Cn1cnc2ccccc21)Nc1ccc(SC(F)F)cc1	2	74*	7	0
Cc1ccccc1C(=O)N[C@H](C(=O)N1CCC[C@H]1C(=O)NCc1ccccc1)c1ccccc1	/	-8	-1	10
CCN1/C(=C/C=C/C=C/C=C/c2sc3ccccc3[n+]2CC)Sc2ccccc21	5	-13	32*	-2
O=C(Nc1ccc(N2CCCC2)cc1)c1cc(Br)ccc1Cl	-1	-6	32*	22
Cc1ccccc1S(=O)(=O)N1CCCc2nc(C)c(C)cc21	/	-7	10	-3
COc1ccc(Cn2nc(C(=O)O)c3ccccc3c2=O)cc1F	0	0	0	1
CN1C(=O)[C@@]2(C3=C(CCCC3=O)OC3=C2C(=O)CC(C)(C)C3)c2ccccc21	/	-4	7	-1
SMILES	Rin1 Abl inh	GalR3 antag	ARFGAP1 inhibitor	ASAP1 GAP inh
COc1ccc(OC)c(-n2c(-c3cc(-c4ccc(F)cc4)n[nH]3)n[nH]c2=S)c1	4	15*	20	10
Cc1nc2ccccc2cc1OCc1ccccc1	-2	-6	-7	1
O=C(NCc1cccc(C(F)(F)F)c1)C1C(=O)Nc2ccccc2C(=O)N1C1CCCC1 (stereo not given)	/	-5	-15	-3
N#C/C(=C\Nc1ccc2cn[nH]c2c1)c1nc(-c2ccccc2)cs1	-7	-4	-4	2
Fc1ccccc1-c1nnc2c3ccccc3nc(N3CCOCC3)n12	5.7*	-2	-1	10
c1ccc(-c2csc3ncnc(NCC4COc5ccccc5O4)c23)cc1 (stereo not given)	0	88*	-6	-6
COc1cccc(C(=O)Oc2cc3c4c(c2)C(C)=CC(C)(C)N4C(=O)C3=O)c1	2	24*	5	0
O=C(Nc1ccc(CN2CCOCC2)cc1)c1ccc(Br)o1	2	-11	4	7
O=C1c2ccccc2C(=O)C12OC2c1ccc(Cl)cc1Cl (stereo not given)	7.2*	-6	-9	3
Cc1nnsc1NC(=O)OCc1ccc(C(C)(C)C)cc1	-1	36*	-9	-13
NC(=O)c1c(N)[nH]c(C(=O)c2ccccc2)c1-c1ccccc1	/	-2	4	-5
COC(=O)C1=C(C)N(Cc2ccccc2C(F)(F)F)C(=NCc2ccccc2)NC1c1cccc(F)c1 (stereo not given)	/	-7	0	-12
O=C(N/N=C/c1ccc(O)cc1)c1cc(-c2ccc3c(c2)OCO3)n[nH]1	-2	2	26*	25
CN(C)/C=N/c1nc2nccc(-c3ccc(F)cc3)n2n1	-3	-3	9	1
C=CCN1C(=O)c2n[nH]c(COC)c2C1c1ccc(F)cc1 (stereo not given)	/	-6	10	3
O=[N+]([O-])c1cc2c(ccc3occc32)o1	/	-9	0	2
Cc1cc2c(N=O)c(NO)ccc2[nH]1	12*	/	/	/
Cc1noc(C)c1S(=O)(=O)N1CCCc2nc(-c3ccccc3)ccc21	/	-8	-3	-11
S=c1nc(Cc2ccc(Cl)cc2)[nH]c2ccccc12	0	13*	-4	5
O=C(/C=C(\Nc1cc(Cl)c(F)c(Cl)c1)c1ccccc1)c1ccccc1	/	-4	-1	-4
O=C1c2ccccc2-n2c1nc1ccccc1c2=O	-10	-7	6	6
O=[N+]([O-])c1cc(CN2CCCC2)c2cccnc2c1O	52*	/	/	/
COC(=O)c1cc2c(c3c4cc(OC)ccc4n(S(=O)(=O)c4ccc(F)cc4)c13)C(=O)N(Cc1ccccc1)C2	/	-2	-4	-16
COCCSc1nc2c(c(=O)[nH]c(=O)n2C)n1Cc1cccc(C)c1	11*	-1	6	3
COc1ccc2cc(C(=O)Nc3ccc(O)cc3)sc(=O)c2c1OC	-5	5	21	7
SMILES	Rin1 Abl inh	GalR3 antag	ARFGAP1 inhibitor	ASAP1 GAP inh
CCN(CC)c1ccc(-c2nn3c(-c4n[nH]c5c4CCC5)nnc3s2)cc1	-3	-2	14	-2
COc1cccc2c1NC(C(=O)O)C1CC=CC21 (stereo not given)	7.6*	/	/	/
COc1ccc(C(=O)Nc2nnc(SCC(=O)NC3CCCC3)s2)c(OC)c1	-6	-5	-1	19
O=C(O[C@@H]1OC2COC(=O)c3cc(O)c(O)c(O)c3-c3c(cc(O)c(O)c3O)C(=O)O[C@@H]([C@H]1O)[C@@H]2O)c1cc(O)c(O)c(O)c1	69*	/	/	/
O=C(Nc1nc(-c2cccs2)c(-c2ccccc2)s1)c1ccco1	-2	-3	34*	15
COC(=O)[C@]12C[C@H](CC(=O)NCCCCc3ccccc3)C(=O)N(CCC3=CCCCC3)C1=C[C@H](C(C)(C)C)O[C@@H]2C	/	-5	-1	5
